Reference: ChEMBL document CHEMBL1687909, “Design, synthesis, and biological evaluation of new cinnamic derivatives as antituberculosis agents” (J Med Chem, 2011)
≈ marks a conversion by molar mass, not a printed value.

Tests used:
[1] = system: Mycobacterium tuberculosis; assay: Antituberculosis activity against Mycobacterium tuberculosis MYC5165 harboring InhA mutant gene after 7 days by MTT assay; type: functional
Outline: (§1)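 Colorimetric MTT microassay: serial 2-fold dilutions from DMSO stocks in Middlebrook 7H9 broth, bacterial suspension in 7H9 added. After 6 days, MTT (1 mg/mL) added; 1 day later solubilization buffer, OD 570 nm. MIC = lowest concentration inhibiting growth, untreated bacilli as growth control.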

[2] = system: Mycobacterium tuberculosis; assay: Antituberculosis activity against Mycobacterium tuberculosis 1400 harboring KatG mutant gene after 7 days by MTT assay; type: functional; outline: as §1

Row | SMILES | MIC [1] | MIC [2]
1 | CC(C)=CCOc1ccc(/C=C/C(=O)NNC(=O)c2ccncc2)cc1 | 27 µM (≈ 9.49 µg/mL) | 68 µM (≈ 23.9 µg/mL)
2 | CC(C)=CCOc1ccc(/C=C/c2nnc3c4ccccc4cnn23)cc1 | 0.2 µM (≈ 0.0713 µg/mL) | 0.4 µM (≈ 0.143 µg/mL)
3 | COc1ccc(/C=C/C(=O)NNC(=O)c2ccncc2)cc1 | 16 µM (≈ 4.76 µg/mL) | 320 µM (≈ 95.1 µg/mL)
4 | O=C(O)c1cn(C2CC2)c2cc(N3CCNCC3)c(F)cc2c1=O [CIPROFLOXACIN] | 5 µM (≈ 1.66 µg/mL) | 5 µM (≈ 1.66 µg/mL)
5 | NNC(=O)c1ccncc1 [ISONIAZID] | 18 µM (≈ 2.47 µg/mL) | 729 µM (≈ 100 µg/mL)
